In brackets after ≈: the same amount, converted by molar mass.
Experiments:
[1] = Antimycobacterial activity against Mycobacterium massiliense isolate CIP108297 after 8 days by resazurin microtiter based colorimetric assay; format: functional, Mycobacterium abscessus subsp. massiliense; settings: Mycobacteroides abscessus, isolate CIP108297, 192 h
How it was run: (§1)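 Resazurin microtiter plate MIC, read by visual scan for growth, in Mueller Hinton II broth. Strains include clinical isolates of M. abscessus complex, M. chelonae, M. avium, M. intracellulare, M. xenopi, P. aeruginosa PAO-1 and S. aureus ATCC 25923.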

[2] = Selectivity index, ratio of TD50 for human THP1 cells to MIC for Mycobacterium chelonae ATCC 35752; format: toxicity; settings: THP-1 cells, read-out: Selectivity Index
How it was run: (§2)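 Ratio of THP-1 cytotoxicity to resazurin-assay MIC. Cytotoxicity: THP-1 cells were differentiated with 80 nM PMA overnight, plated for 24 h, then given 10-point DMSO dilutions (top 50 μM, 0.5% final DMSO) for 3 days at 37°C, 5% CO₂. ATP luminescence was read, with a staurosporine control. IC₅₀ = concentration giving 50% viability, from a Levenberg–Marquardt curve fit.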

[3] = Selectivity index, ratio of TD50 for human THP1 cells to MIC for Mycobacterium abscessus isolate DCI 21; format: toxicity; settings: THP-1 cells, read-out: Selectivity Index; how it was run: as §2
[4] = tested on: Mycobacterium tuberculosis; test: Antimycobacterial activity against Mycobacterium tuberculosis H37Rv MC2-6206 after 8 days by resazurin microtiter based colorimetric assay; format: functional; settings: H37Rv MC2-6206, 192 h
How it was run: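 MIC was measured by resazurin microtiter colorimetric assay with visual growth scoring. Medium was 7H9-ADC–0.05% tyloxapol with 0.2% casaminoacids, 48 µg/ml pantothenate and 50 µg/ml L-leucine.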

Pseudomonas aeruginosa = test: Antibacterial activity against Pseudomonas aeruginosa PAO1 after 8 days by resazurin microtiter based colorimetric assay; format: functional; settings: PAO1, 192 h; how it was run: as §1
[5] = Antimycobacterial activity against Mycobacterium bolletii ATCC 14472 after 8 days by resazurin microtiter based colorimetric assay; format: functional; settings: Mycobacteroides abscessus, ATCC 14472, 192 h; how it was run: as §1
[6] = tested on: Mycobacterium avium-intracellulare; test: Antimycobacterial activity against Mycobacterium avium-intracellulare isolate 1956 after 8 days by resazurin microtiter based colorimetric assay; format: functional; settings: isolate 1956, 192 h; how it was run: as §1
[7] = tested on: Mycobacteroides abscessus; test: Antimycobacterial activity against Mycobacterium abscessus ATCC 19977 after 8 days by resazurin microtiter based colorimetric assay; format: functional; settings: ATCC 19977, 192 h; how it was run: as §1
[8] = Selectivity index, ratio of TD50 for human THP1 cells to MIC for Mycobacterium bolletii ATCC 14472; format: toxicity; settings: THP-1 cells, read-out: Selectivity Index; how it was run: as §2
[9] = tested on: Mycobacterium abscessus subsp. massiliense; test: Inhibition of MmpL3 in Mycobacterium massiliense isolate 1513 assessed as reduction in trehalose dimycolate after 16 hrs using [1,2-14C]acetate labeled compounds by TLC analysis
How it was run: (§3)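 Lipids were run on TLC in CHCl3:CH3OH:H2O 20:4:0.5. Cell wall-bound MAMEs were run in n-hexane:ethyl acetate 95:5, developed three times. Phosphorimaging read-out gave TMM/TDM ratios and MAME radioactivity relative to untreated control.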

Mycobacterium avium = test: Antimycobacterial activity against Mycobacterium avium isolate 104 after 8 days by resazurin microtiter based colorimetric assay; format: functional; settings: isolate 104, 192 h
How it was run: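 M. avium 104 MICs were read by resazurin microtiter colorimetric assay in 96-well plates, with growth scored visually, in Mueller Hinton II medium.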

Staphylococcus aureus = test: Antibacterial activity against Staphylococcus aureus ATCC 25923 after 8 days by resazurin microtiter based colorimetric assay; format: functional; settings: ATCC 25923, 192 h; how it was run: as §1
Mycobacteroides chelonae = test: Antimycobacterial activity against Mycobacterium chelonae ATCC 35752 after 8 days by resazurin microtiter based colorimetric assay; format: functional; settings: ATCC 35752, 192 h; how it was run: as §1
[10] = Selectivity index, ratio of TD50 for human THP1 cells to MIC for Mycobacterium massiliense isolate CRM0019; format: toxicity; settings: THP-1 cells, read-out: Selectivity Index; how it was run: as §2
[11] = tested on: Mycobacterium abscessus subsp. massiliense; test: Inhibition of MmpL3 in Mycobacterium massiliense isolate 1513 assessed as reduction in arabinogalactan after 16 hrs using [1,2-14C]acetate labeled compounds by TLC analysis; how it was run: as §3
[12] = Selectivity index, ratio of TD50 for human THP1 cells to MIC for Mycobacterium tuberculosis H37Rv MC2-6206; format: toxicity; settings: THP-1 cells, read-out: Selectivity Index; how it was run: as §2
[13] = tested on: Mycobacterium abscessus subsp. massiliense; test: Inhibition of MmpL3 in Mycobacterium massiliense isolate 1513 assessed as reduction in trehalose monomycolate by measuring decrease in mycolic acid transfer to cell envelope after 16 hrs using [1,2-14C]acetate labeled compounds by TLC analysis; how it was run: as §3
[14] = Antimycobacterial activity against Mycobacterium massiliense isolate CRM0019 after 8 days by resazurin microtiter based colorimetric assay; format: functional, Mycobacterium abscessus subsp. massiliense; settings: Mycobacteroides abscessus, isolate CRM0019, 192 h; how it was run: as §1
Mycobacterium xenopi = test: Antimycobacterial activity against wild type Mycobacterium xenopi isolate 4042 after 8 days by resazurin microtiter based colorimetric assay; format: functional; settings: isolate 4042, 192 h; how it was run: as §1
[15] = Cytotoxicity against human THP1 cells assessed as reduction in cell viability after 3 days by CellTiter-Glo based luminescence assay; settings: THP-1 cells, read-out: TD50
How it was run: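 THP-1 cells in complete RPMI, made macrophage-like with 80 nM PMA overnight at 37°C, 5% CO2, then seeded and cultured 24 h. Cells got 10-point DMSO serial dilutions (top 50 µM, final DMSO 0.5%) for 3 days, with staurosporine as control. Viability read by CellTiter-Glo luminescence. IC50 (50% viability) came from a Levenberg–Marquardt curve fit.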

[16] = tested on: Mycobacteroides abscessus; test: Antimycobacterial activity against Mycobacterium abscessus isolate DCI 21 after 8 days by resazurin microtiter based colorimetric assay; format: functional; settings: isolate DCI 21, 192 h; how it was run: as §1
[17] = tested on: Mycolicibacterium smegmatis; test: Antimycobacterial activity against Mycobacterium smegmatis isolate MC2 155 after 8 days by resazurin microtiter based colorimetric assay; format: functional; settings: str. MC2 155, 192 h
[18] = tested on: Mycobacteroides abscessus; test: Bactericidal activity against Mycobacterium abscessus after 8 days by resazurin microtiter based colorimetric assay; format: functional
How it was run: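 MBC90 found by subculturing from the MIC wells onto 7H11 agar. Value is the lowest concentration cutting CFU by 90% versus the inoculum.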

Structure (SMILES)	MIC [1]	selectivity ratio [2]	selectivity ratio [3]	MIC [4]	MIC (Pseudomonas aeruginosa)	MIC [5]	MIC [6]	MIC [7]	selectivity ratio [8]	inhibition [9]	MIC (Staphylococcus aureus)	MIC (Mycobacteroides chelonae)	selectivity ratio [10]	inhibition [11]	selectivity ratio [12]	inhibition [13]	MIC [14]	MIC (Mycobacterium xenopi)	CC50 at 72 h [15]	MIC [16]	further results
O=C(NC12CC3CC(CC(C3)C1)C2)c1cc2ccccc2[nH]1	0.5 µg/mL (≈ 1.7 µM)	> 58	> 58	0.2 µg/mL (≈ 0.679 µM)	> 160 µg/mL	0.25 µg/mL (≈ 0.849 µM)	8 µg/mL (≈ 27.2 µM)	0.25 µg/mL (≈ 0.849 µM)	> 58	Dose-dependent effect	> 160 µg/mL	0.25 µg/mL (≈ 0.849 µM)	> 58	Dose-dependent effect	> 73	Dose-dependent effect	0.25 µg/mL (≈ 0.849 µM)	0.5 to 1 µg/mL (≈ 1.7 to 3.4 µM)	> 14.7 µg/mL	0.25 µg/mL (≈ 0.849 µM)	MIC (Mycobacterium avium): 8 µg/mL (≈ 27.2 µM); MIC [17]: 1.56 µg/mL (≈ 5.3 µM)
C[C@@H]1[C@H]2C[C@@H](C[C@H]1NC(=O)c1cc3ccccc3[nH]1)C2(C)C	0.06 µg/mL (≈ 0.202 µM)	> 188	22.6	0.05 µg/mL (≈ 0.169 µM)	> 160 µg/mL	0.12 µg/mL (≈ 0.405 µM)	8 µg/mL (≈ 27 µM)	0.12 µg/mL (≈ 0.405 µM)	92	Dose-dependent effect	40 µg/mL (≈ 135 µM)	< 0.06 µg/mL	188	Dose-dependent effect	226	Dose-dependent effect	0.06 µg/mL (≈ 0.202 µM)	0.5 to 1 µg/mL (≈ 1.69 to 3.37 µM)	11.3 µg/mL (≈ 38.1 µM)	0.5 µg/mL (≈ 1.69 µM)	MBC90 [18]: 0.06 µg/mL (≈ 0.202 µM); MIC (Mycobacterium avium): 8 µg/mL (≈ 27 µM); MIC [17]: 0.78 µg/mL (≈ 2.63 µM)
Cc1cc(C)c2cc(C(=O)NC3CCCCCCC3)[nH]c2c1	0.031 µg/mL (≈ 0.104 µM)	> 236	> 1910	0.0195 µg/mL (≈ 0.0653 µM)	> 160 µg/mL	0.0039 µg/mL (≈ 0.0131 µM)	1 µg/mL (≈ 3.35 µM)	0.063 µg/mL (≈ 0.211 µM)	> 3820	Dose-dependent effect	> 160 µg/mL	0.063 µg/mL (≈ 0.211 µM)	> 1910	Dose-dependent effect	> 764	Dose-dependent effect	0.0078 µg/mL (≈ 0.0261 µM)	0.25 µg/mL (≈ 0.838 µM)	> 14.9 µg/mL	0.0078 µg/mL (≈ 0.0261 µM)	MBC90 [18]: 0.015 µg/mL (≈ 0.0503 µM); MIC [17]: 0.313 to 0.625 µg/mL (≈ 1.05 to 2.09 µM)
Cc1cc(C)c2cc(C(=O)N[C@@H]3C[C@@H]4C[C@H]([C@H]3C)C4(C)C)[nH]c2c1	0.125 µg/mL (≈ 0.385 µM)	> 130	> 130	0.0195 µg/mL (≈ 0.0601 µM)	> 160 µg/mL	0.125 µg/mL (≈ 0.385 µM)	2 µg/mL (≈ 6.16 µM)	0.125 µg/mL (≈ 0.385 µM)	> 130	Dose-dependent effect	> 160 µg/mL	0.125 µg/mL (≈ 0.385 µM)	> 130	Dose-dependent effect	> 830	Dose-dependent effect	0.125 µg/mL (≈ 0.385 µM)	0.25 to 1 µg/mL (≈ 0.77 to 3.08 µM)	> 16.2 µg/mL	0.125 µg/mL (≈ 0.385 µM)	MIC (Mycobacterium avium): 2 µg/mL (≈ 6.16 µM); MIC [17]: 1.25 to 2.5 µg/mL (≈ 3.85 to 7.7 µM)

Source: ChEMBL document CHEMBL4033721, “Design, synthesis and evaluation of indole-2-carboxamides with pan anti-mycobacterial activity” (Bioorg Med Chem, 2017)
